{"data": "Measured values of several laboratories", "effect on": "binding", "note": "pKd: −log10 of the molar value."}
{"Structure (SMILES)": "O=c1cccccc1O", "target": "Carbonic anhydrase 2 (CA2, Homo sapiens, UniProt P00918)", "method": "ITC", "pKd": 2.77}
{"Structure (SMILES)": "COc1cc(Nc2ncc3c(n2)-c2ccc(Cl)cc2C(c2c(F)cccc2OC)=NC3)ccc1C(=O)O", "target": "Protein-tyrosine kinase 2-beta (PTK2B, Homo sapiens, UniProt Q14289)", "setting": "lysate", "pKd": 5.52}
{"Structure (SMILES)": "COc1ccc2c(c1)sc(-c1ccc(N(C)C)cc1)[n+]2C", "target": "Alpha-synuclein, fibril (SNCA, Homo sapiens, UniProt P37840)", "method": "SPR", "pKd": 4.14}
{"Structure (SMILES)": "Cc1cc2nc3c(=O)[nH]c(=O)nc-3n(C[C@H](O)[C@H](O)[C@H](O)COP(=O)(O)OP(=O)(O)OC[C@H]3O[C@@H](n4cnc5c(N)ncnc54)[C@H](O)[C@@H]3O)c2cc1C", "target": "Cytotoxic granule associated RNA binding protein TIA1 (TIA1, Homo sapiens, UniProt P31483)", "setting": "lysate", "pKd": 7.42}
{"Structure (SMILES)": "O=C(O)c1cc(O)c2c(c1)C(=O)c1cccc(O)c1C2=O", "target": "Oxysterols receptor LXR-alpha (NR1H3, Homo sapiens, UniProt Q13133)", "method": "SPR", "pKd": 4.33}
{"Structure (SMILES)": "Cc1cc(Nc2cc3ncccc3c(N[C@@H]3C[C@H]4CC[C@@H](C3)N4CCC#N)n2)n[nH]1", "target": "STE20-like serine/threonine-protein kinase (SLK, Homo sapiens, UniProt Q9H2G2)", "method": "competition with immobilised ligand", "pKd": 6.96}
{"Structure (SMILES)": "CC#CC(=O)N1CC[C@@H](n2cc(-c3ccc(Oc4c(F)cccc4F)cc3)c3c(N)n[nH]c(=O)c32)C1", "target": "Tyrosine-protein kinase ITK/TSK (ITK, Homo sapiens, UniProt Q08881)", "method": "competition with immobilised ligand", "pKd": "< 5.52"}
{"Structure (SMILES)": "Cc1cnc(-c2ccc(-c3ccc(NC(=O)Nc4c(F)cc(F)cc4F)cc3F)c3c2C(=O)NC3)[nH]1", "target": "Dual specificity mitogen-activated protein kinase kinase 6 (MAP2K6, Homo sapiens, UniProt P52564)", "method": "competition with immobilised ligand", "pKd": 7.92}
{"Structure (SMILES)": "CC(C)C[C@H](NC(=O)[C@H](CO)NC(=O)[C@H](Cc1ccc(O)cc1)NC(=O)[C@H](CS)NC(=O)[C@H](CS)NC(=O)[C@@H](N)CCCCN)C(=O)O", "target": "Receptor tyrosine-protein kinase erbB-2 (ERBB2, Homo sapiens, UniProt P04626)", "method": "fluorescence", "pH": "pH 7.4", "pKd": 6.74}
{"Structure (SMILES)": "N#CC1(c2ccc(NC(=O)c3cccnc3NCc3ccncc3)cc2)CCCC1", "target": "AMP-activated protein kinase (AMPK) alpha-1/beta-1/gamma-1 (PRKAG1/PRKAA1/PRKAB1, Homo sapiens, UniProt P54619+Q13131+Q9Y478)", "method": "SPR", "pKd": 5.60}
{"Structure (SMILES)": "FC(F)(F)c1n[nH]cc1-c1nc2ccc3[nH]ncc3c2c2c1CCCC2", "target": "Tyrosine-protein kinase ABL1, non-phosphorylated (ABL1, Homo sapiens, UniProt P00519)", "method": "competition with immobilised ligand", "pKd": 5.24}
